From ChEMBL document CHEMBL4014347, “Targeting Mycolic Acid Transport by Indole-2-carboxamides for the Treatment of Mycobacterium abscessus Infections” (J Med Chem, 2017)
Values after ≈ are worked out from the molar mass of the structure shown. Active and inactive are the calls of the source. No cut-off for these calls is given here.

How the values were obtained:
[1] = system: Mycobacteroides abscessus; test: Antibacterial activity against Mycobacterium abscessus CIP104536 smooth variant assessed as reduction in viable colony forming unit at 8 ug/ml after 4 days by time-kill assay; format: functional
Summary of the method: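 Set up as microdilution MIC plates in cation-adjusted Mueller−Hinton broth with smooth CIP 104536; serial dilutions plated after 0, 24, 48, 72 and 96 h of drug exposure; CFU counted after 4 days at 30 °C; mean of triplicate log10 values, representative of three independent experiments.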

[2] = system: Mycobacteroides abscessus; test: Antibacterial activity against Mycobacterium abscessus CIP104536 smooth variant expressing tdTomato infected in PMA activated THP-1 macrophages assessed as protection against […] infection after 4 days post treatment by microscopic method; format: functional
Summary of the method: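 THP-1 macrophages, PMA-differentiated, infected with tdTomato-expressing M. abscessus, amikacin-treated and drug-exposed as in the CFU assay; at 96 h, bacteria-containing macrophages counted under fluorescence microscopy (4297 total cells) to give percentage of infected cells.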

[3] = system: Mycobacteroides abscessus; test: Antibacterial activity against Mycobacterium abscessus CIP104536 smooth variant infected in PMA activated THP-1 macrophages assessed as reduction in viable colony forming unit at 96 ug/ml measured upto 4 days post treatment by fluorescence microscopic method; format: functional
Summary of the method: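 THP-1 cells in RPMI with 10% FBS, differentiated with 20 ng/mL PMA for 48 h at 37 °C; infected at MOI 1:2 for 2 h under 5% CO2; washed, 200 μg/mL amikacin for 1 h, washed; drug medium renewed daily; lysed in 1% Triton X100 at 0, 48, 96 h and plated for CFU; triplicates, two independent experiments.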

[4] = system: Mycobacteroides abscessus; test: Antibacterial activity against Addison's disease patient derived Mycobacterium abscessus subsp. massiliense isolate CIP108297 smooth variant after 3 to 5 days by two fold serial dilution method; format: functional
Summary of the method: (§1)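 Broth microdilution in cation-adjusted Mueller−Hinton broth per CLSI; inoculum 5 × 10^6 CFU/mL of exponential-phase bacteria; two-fold serial dilutions, solvent-only wells as control; 30 °C for 3−5 days; MIC read visually and confirmed by absorbance at 560 nm; triplicate on three independent occasions.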

[5] = Antibacterial activity against CF patient derived Mycobacterium abscessus subsp. bolletii isolate 112 rough variant after 3 to 5 days by two fold serial dilution method; format: functional; conditions: Mycobacteroides abscessus; summary of the method: as §1
Vero = test: Cytotoxicity against African green monkey Vero cells; format: cell-based; conditions: Chlorocebus sabaeus
[6] = Antibacterial activity against Mycobacterium abscessus subsp. bolletii isolate CIP108541 smooth variant after 3 to 5 days by two fold serial dilution method; format: functional; conditions: Mycobacteroides abscessus; summary of the method: as §1
[7] = system: Mycobacteroides abscessus; test: Antibacterial activity against non CF patient derived Mycobacterium abscessus subsp. abscessus isolate 2587 smooth variant after 3 to 5 days by two fold serial dilution method; format: functional; summary of the method: as §1
[8] = system: Mycobacteroides abscessus; test: Antibacterial activity against non CF patient derived Mycobacterium abscessus subsp. abscessus isolate 3022 rough variant after 3 to 5 days by two fold serial dilution method; format: functional; summary of the method: as §1
[9] = system: Mycobacteroides abscessus; test: Antibacterial activity against CF patient derived Mycobacterium abscessus subsp. massiliense isolate 111 smooth variant after 3 to 5 days by two fold serial dilution method; format: functional; summary of the method: as §1
[10] = system: Mycobacteroides abscessus; test: Antibacterial activity against CF patient derived Mycobacterium abscessus subsp. massiliense isolate 107 smooth variant after 3 to 5 days by two fold serial dilution method; format: functional; summary of the method: as §1
[11] = system: Mycobacteroides abscessus; test: Antibacterial activity against Mycobacterium abscessus CIP_OK4-10 harboring MAB_4508 g925c/A309P mutant after 3 to 5 days by two fold serial dilution method; format: functional; summary of the method: as §1
[12] = Antibacterial activity against CF patient derived Mycobacterium abscessus subsp. bolletii isolate 97 smooth variant after 3 to 5 days by two fold serial dilution method; format: functional; conditions: Mycobacteroides abscessus; summary of the method: as §1
[13] = system: Mycobacteroides abscessus; test: Antibacterial activity against CF patient derived Mycobacterium abscessus subsp. abscessus isolate 2524 rough variant after 3 to 5 days by two fold serial dilution method; format: functional; summary of the method: as §1
[14] = Antibacterial activity against CF patient derived Mycobacterium abscessus subsp. bolletii isolate 108 rough variant after 3 to 5 days by two fold serial dilution method; format: functional; conditions: Mycobacteroides abscessus; summary of the method: as §1
[15] = system: Mycobacteroides abscessus; test: Antibacterial activity against Mycobacterium abscessus CIP104536 after 3 to 5 days by two fold serial dilution method; format: functional
Summary of the method: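 Broth microdilution per CLSI in cation-adjusted Mueller–Hinton broth; exponential-phase inoculum 5 × 10^6 CFU/mL; two-fold serial dilutions from highest concentration, solvent wells as control; 30 °C for 3−5 days; MIC read visually and confirmed by absorbance at 560 nm; triplicate on three independent occasions.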

[16] = system: Mycobacteroides abscessus; test: Antibacterial activity against CF patient derived Mycobacterium abscessus subsp. massiliense isolate 210 rough variant after 3 to 5 days by two fold serial dilution method; format: functional; summary of the method: as §1
[17] = system: Mycobacteroides abscessus; test: Antibacterial activity against Mycobacterium abscessus CIP_PIPD1 harboring MAB_4508 g925c/A309P mutant after 3 to 5 days by two fold serial dilution method; format: functional; summary of the method: as §1
[18] = system: Mycobacteroides abscessus; test: Antibacterial activity against CF patient derived Mycobacterium abscessus subsp. massiliense isolate 122 smooth variant after 3 to 5 days by two fold serial dilution method; format: functional; summary of the method: as §1
[19] = system: Mycobacteroides abscessus; test: Antibacterial activity against CF patient derived Mycobacterium abscessus subsp. abscessus smooth variant after 3 to 5 days by two fold serial dilution method; format: functional; summary of the method: as §1
[20] = Antibacterial activity against CF patient derived Mycobacterium abscessus subsp. bolletii isolate 116 smooth variant after 3 to 5 days by two fold serial dilution method; format: functional; conditions: Mycobacteroides abscessus; summary of the method: as §1
[21] = system: Mycobacteroides abscessus; test: Antibacterial activity against CF patient derived Mycobacterium abscessus subsp. abscessus isolate 1298 smooth variant after 3 to 5 days by two fold serial dilution method; format: functional; summary of the method: as §1
[22] = Antibacterial activity against CF patient derived Mycobacterium abscessus subsp. bolletii isolate 114 smooth variant after 3 to 5 days by two fold serial dilution method; format: functional; conditions: Mycobacteroides abscessus; summary of the method: as §1
[23] = Selectivity index, ratio of IC50 for African green monkey Vero cells to MIC=<90 for Mycobacterium tuberculosis; format: toxicity; conditions: read-out: Selectivity Index
[24] = system: Mycobacteroides abscessus; test: Antibacterial activity against CF patient derived Mycobacterium abscessus subsp. massiliense isolate 140 smooth variant after 3 to 5 days by two fold serial dilution method; format: functional; summary of the method: as §1
[25] = system: Mycobacteroides abscessus; test: Inhibition of MmpL3 in Mycobacterium abscessus CIP104536 smooth variant assessed as reduction in trehalose dimycolate synthesis up to 6.2 ug/ml preincubated for 1 hr followed by [14C]acetic acid addition measured after 2 hrs by TLC based autoradiography analysis
Summary of the method: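 Exponential cultures in 7H9 with OADC exposed to increasing drug concentrations for 1 h at 37 °C with agitation, then labelled with 1 μCi/mL [14C]acetate (56 mCi/mmol) for 2 h; apolar lipids (TMM, TDM) run on TLC in chloroform/methanol/water 40:8:1; MAME and arabinogalactan-bound mycolates in petroleum ether/acetone 95:5; autoradiography.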

[26] = system: Mycobacterium tuberculosis; test: Inhibition of C-terminal His-tagged Mycobacterium tuberculosis Ag85C expressed in Escherichia coli C41 (DE3) at 2.5 to 50 uM after 1 hr by resorufin butyrate-based fluorescence assay
Summary of the method: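 Purified Ag85C mycolyltransferase activity measured with the fluorescent probe resorufin butyrate; compounds tested at 2.5 to 50 μM.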

[27] = system: Mycobacteroides abscessus; test: Antibacterial activity against Mycobacterium abscessus CIP104536 smooth variant harboring pMV261 MAB_4508_A309P mutant at 0.5 to 1 ug/ml after 3 days; format: functional
Summary of the method: (§2)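 M. abscessus overexpressing wild-type or A309P MAB_4508 from pMV261 plated on 7H10 agar with 10% OADC containing drug; plates incubated at 30 °C for 3 days before growth inspection.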

[28] = system: Mycobacteroides abscessus; test: Antibacterial activity against CF patient derived Mycobacterium abscessus subsp. massiliense isolate 212 smooth variant after 3 to 5 days by two fold serial dilution method; format: functional; summary of the method: as §1
[29] = system: Mycobacteroides abscessus; test: Antibacterial activity against CF patient derived Mycobacterium abscessus subsp. massiliense isolate 120 smooth variant after 3 to 5 days by two fold serial dilution method; format: functional; summary of the method: as §1
[30] = system: Mycobacteroides abscessus; test: Antibacterial activity against non CF patient derived Mycobacterium abscessus subsp. abscessus isolate CIP104536 rough variant after 3 to 5 days by two fold serial dilution method; format: functional; summary of the method: as §1
[31] = Antibacterial activity against non CF patient derived Mycobacterium abscessus subsp. bolletii isolate 17 smooth variant after 3 to 5 days by two fold serial dilution method; format: functional; conditions: Mycobacteroides abscessus; summary of the method: as §1
[32] = system: Mycobacteroides abscessus; test: Antibacterial activity against non CF patient derived Mycobacterium abscessus subsp. abscessus isolate CIP104536 smooth variant after 3 to 5 days by two fold serial dilution method; format: functional; summary of the method: as §1
[33] = Selectivity index, ratio of IC50 for African green monkey Vero cells to MIC for Mycobacterium abscessus CIP104536; format: toxicity; conditions: read-out: Selectivity Index
[34] = system: Mycobacteroides abscessus; test: Antibacterial activity against CF patient derived Mycobacterium abscessus subsp. abscessus isolate 3321 smooth variant after 3 to 5 days by two fold serial dilution method; format: functional; summary of the method: as §1
[35] = system: Mycobacteroides abscessus; test: Antibacterial activity against CF patient derived Mycobacterium abscessus subsp. massiliense isolate 185 smooth variant after 3 to 5 days by two fold serial dilution method; format: functional; summary of the method: as §1
[36] = system: Mycobacteroides abscessus; test: Antibacterial activity against Addison's disease patient derived Mycobacterium abscessus subsp. massiliense isolate CIP108297 rough variant after 3 to 5 days by two fold serial dilution method; format: functional; summary of the method: as §1
[37] = system: Mycobacteroides abscessus; test: Antibacterial activity against CF patient derived Mycobacterium abscessus subsp. abscessus rough variant after 3 to 5 days by two fold serial dilution method; format: functional; summary of the method: as §1
[38] = system: Mycobacteroides abscessus; test: Antibacterial activity against CF patient derived Mycobacterium abscessus subsp. abscessus isolate 2069 smooth variant after 3 to 5 days by two fold serial dilution method; format: functional; summary of the method: as §1
[39] = system: Mycobacteroides abscessus; test: Antibacterial activity against CF patient derived Mycobacterium abscessus subsp. abscessus isolate 2648 rough variant after 3 to 5 days by two fold serial dilution method; format: functional; summary of the method: as §1
[40] = system: Mycobacteroides abscessus; test: Antibacterial activity against Mycobacterium abscessus CIP104536 smooth variant assessed as reduction in viable colony forming unit at […] after 4 days by time-kill assay; format: functional
[41] = Antibacterial activity against non CF patient derived Mycobacterium abscessus subsp. bolletii isolate 19 rough variant after 3 to 5 days by two fold serial dilution method; format: functional; conditions: Mycobacteroides abscessus; summary of the method: as §1
[42] = system: Mycobacterium tuberculosis; test: Antibacterial activity against Mycobacterium tuberculosis by AlamarBlue assay; format: functional
[43] = system: Mycobacteroides abscessus; test: Antibacterial activity against CF patient derived Mycobacterium abscessus subsp. massiliense isolate 100 smooth variant after 3 to 5 days by two fold serial dilution method; format: functional; summary of the method: as §1
[44] = system: Mycobacteroides abscessus; test: Antibacterial activity against Mycobacterium abscessus CIP104536 smooth variant harboring pMV261 MAB_4508 wild type at 0.5 to 1 ug/ml after 3 days; format: functional; summary of the method: as §2

C[C@@H](O)[C@H]1C(=O)N2C(C(=O)O)=C(SCCNC=N)C[C@H]12
Activity [1]: Active
Activity [2]: Active
Activity [3]: Active

O=C(NC1CCCCCC1)c1cc2ccc(Br)cc2[nH]1
MIC [4]: 0.25 µg/mL (≈ 0.746 µM)
MIC [5]: 0.0625 µg/mL (≈ 0.186 µM)
IC50 (Vero): ≥ 64 µg/mL
MIC [6]: 0.125 µg/mL (≈ 0.373 µM)
MIC [7]: 0.25 µg/mL (≈ 0.746 µM)
MIC [8]: 0.125 µg/mL (≈ 0.373 µM)
MIC [9]: 0.125 µg/mL (≈ 0.373 µM)
MIC [10]: 0.25 µg/mL (≈ 0.746 µM)
MIC [11]: 32 µg/mL (≈ 95.5 µM)
MIC [12]: 0.25 µg/mL (≈ 0.746 µM)
MIC [13]: 0.125 µg/mL (≈ 0.373 µM)
MIC [14]: 0.5 µg/mL (≈ 1.49 µM)
MIC [15]: 0.125 µg/mL (≈ 0.373 µM)
MIC [16]: 0.125 µg/mL (≈ 0.373 µM)
MIC [17]: 32 µg/mL (≈ 95.5 µM)
MIC [18]: 0.125 µg/mL (≈ 0.373 µM)
MIC [19]: 0.125 µg/mL (≈ 0.373 µM)
MIC [20]: 1 µg/mL (≈ 2.98 µM)
MIC [21]: 0.125 µg/mL (≈ 0.373 µM)
MIC [22]: 0.125 µg/mL (≈ 0.373 µM)
selectivity ratio [23]: ≥ 2050
MIC [24]: 0.125 µg/mL (≈ 0.373 µM)
inhibition [25]: Dose-dependent effect
inhibition [26]: inactive
Activity [27]: inactive
MIC [28]: 0.125 µg/mL (≈ 0.373 µM)
MIC [29]: 0.125 µg/mL (≈ 0.373 µM)
MIC [30]: 0.0625 µg/mL (≈ 0.186 µM)
MIC [31]: 0.125 µg/mL (≈ 0.373 µM)
MIC [32]: 0.125 µg/mL (≈ 0.373 µM)
selectivity ratio [33]: ≥ 512
MIC [34]: 0.125 µg/mL (≈ 0.373 µM)
MIC [35]: 0.125 µg/mL (≈ 0.373 µM)
MIC [36]: 0.125 µg/mL (≈ 0.373 µM)
MIC [37]: 0.125 µg/mL (≈ 0.373 µM)
MIC [38]: 0.125 µg/mL (≈ 0.373 µM)
MIC [39]: 0.125 µg/mL (≈ 0.373 µM)
Activity [40]: Active
MIC [41]: 0.125 µg/mL (≈ 0.373 µM)
MIC=<90 [42]: 0.0313 µg/mL (≈ 0.0934 µM)
MIC [43]: 0.125 µg/mL (≈ 0.373 µM)
Activity [44]: Active
